From ChEMBL document CHEMBL2202977, “Optimization and structure-activity relationships of a series of potent inhibitors of methicillin-resistant Staphylococcus aureus (MRSA) pyruvate kinase as novel antimicrobial agents” (Bioorg Med Chem, 2012)
In brackets after ≈: the same amount, converted by molar mass.

Tests used:
Staphylococcus aureus [1] = experiment: Antimicrobial activity against Staphylococcus aureus ATCC 29213 after 24 hrs broth microdilution method; type: functional
Outline: (§1)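 MIC taken as the minimum concentration giving >98% growth inhibition of the named S. aureus strain (RN4220, ATCC 25923 or ATCC 29213). Values are single determinations or averages of n determinations. Vancomycin was run as control.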

Pyruvate kinase = target: T1, Pyruvate kinase (Staphylococcus aureus (strain MRSA252), UniProt Q6GG09); experiment: Inhibition of methicillin-resistant Staphylococcus aureus 252 pyruvate kinase by LDH assay; set-up: species or system Staphylococcus aureus subsp. aureus MRSA252
T1 sequence (Q6GG09 whole entry): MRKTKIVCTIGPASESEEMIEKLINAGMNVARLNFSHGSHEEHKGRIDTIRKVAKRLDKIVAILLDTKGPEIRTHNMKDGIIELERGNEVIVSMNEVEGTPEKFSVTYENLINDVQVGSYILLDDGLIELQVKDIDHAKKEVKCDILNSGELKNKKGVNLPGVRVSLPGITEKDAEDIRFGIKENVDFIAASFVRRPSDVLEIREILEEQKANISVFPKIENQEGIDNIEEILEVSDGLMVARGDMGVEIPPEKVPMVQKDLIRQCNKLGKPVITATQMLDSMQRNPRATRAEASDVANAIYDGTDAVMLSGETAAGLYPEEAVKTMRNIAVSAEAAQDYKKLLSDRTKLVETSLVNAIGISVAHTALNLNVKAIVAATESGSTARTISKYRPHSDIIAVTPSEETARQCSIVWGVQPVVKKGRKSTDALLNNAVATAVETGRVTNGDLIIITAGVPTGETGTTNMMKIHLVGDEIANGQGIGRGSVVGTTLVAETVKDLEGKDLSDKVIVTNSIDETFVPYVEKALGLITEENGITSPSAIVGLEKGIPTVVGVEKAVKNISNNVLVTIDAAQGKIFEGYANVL
Outline: (§2)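 MRSA pyruvate kinase activity was measured by a previously described procedure. IC50 was calculated from triplicate 15-point titrations, or averaged over n such determinations. Where no IC50 was obtained, the value is % inhibition at the highest concentration tested.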

Staphylococcus aureus [2] = experiment: Antimicrobial activity against Staphylococcus aureus ATCC 25923 after 24 hrs broth microdilution method; type: functional; outline: as §1
[3] = target: T2, Pyruvate kinase (Staphylococcus aureus (strain MRSA252)) (UniProt Q6GG09); experiment: Inhibition of methicillin-resistant Staphylococcus aureus 252 pyruvate kinase at 1 uM by LDH assay; settings: Staphylococcus aureus subsp. aureus MRSA252; outline: as §2
T2 sequence (whole entry): T1 sequence (Q6GG09 whole entry)

[4] = target: Pyruvate kinase PKLR (Homo sapiens) (UniProt P30613); experiment: Inhibition of human pyruvate kinase L at 10 uM by LDH assay
Sequence of Pyruvate kinase PKLR (Homo sapiens) (P30613 whole entry, looked up, canonical isoform): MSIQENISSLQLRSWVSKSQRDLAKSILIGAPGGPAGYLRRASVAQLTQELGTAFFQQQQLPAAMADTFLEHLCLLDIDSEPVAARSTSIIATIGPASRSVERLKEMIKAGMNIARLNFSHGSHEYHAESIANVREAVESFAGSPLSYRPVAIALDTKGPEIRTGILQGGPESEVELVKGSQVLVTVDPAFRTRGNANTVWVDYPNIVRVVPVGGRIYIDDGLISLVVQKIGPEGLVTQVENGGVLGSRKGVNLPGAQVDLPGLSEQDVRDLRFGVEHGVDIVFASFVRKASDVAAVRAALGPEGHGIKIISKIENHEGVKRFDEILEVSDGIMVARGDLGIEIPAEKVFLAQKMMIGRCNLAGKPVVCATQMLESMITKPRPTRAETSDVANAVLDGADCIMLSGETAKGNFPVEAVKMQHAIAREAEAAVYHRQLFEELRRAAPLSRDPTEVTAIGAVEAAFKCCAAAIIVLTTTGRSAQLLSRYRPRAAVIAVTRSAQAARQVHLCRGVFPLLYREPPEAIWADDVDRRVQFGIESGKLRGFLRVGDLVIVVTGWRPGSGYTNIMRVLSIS
Outline: (§3)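 Selected compounds were tested against mammalian PK isoforms M1, M2, R and L at the highest concentration, 10 µM. Results are given as percent inhibition.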

[5] = target: Pyruvate kinase PKM (Homo sapiens) (UniProt P14618); experiment: Inhibition of human pyruvate kinase M2 at 10 uM by LDH assay; outline: as §3
Sequence of Pyruvate kinase PKM (Homo sapiens) (P14618 2-531 limits assumed): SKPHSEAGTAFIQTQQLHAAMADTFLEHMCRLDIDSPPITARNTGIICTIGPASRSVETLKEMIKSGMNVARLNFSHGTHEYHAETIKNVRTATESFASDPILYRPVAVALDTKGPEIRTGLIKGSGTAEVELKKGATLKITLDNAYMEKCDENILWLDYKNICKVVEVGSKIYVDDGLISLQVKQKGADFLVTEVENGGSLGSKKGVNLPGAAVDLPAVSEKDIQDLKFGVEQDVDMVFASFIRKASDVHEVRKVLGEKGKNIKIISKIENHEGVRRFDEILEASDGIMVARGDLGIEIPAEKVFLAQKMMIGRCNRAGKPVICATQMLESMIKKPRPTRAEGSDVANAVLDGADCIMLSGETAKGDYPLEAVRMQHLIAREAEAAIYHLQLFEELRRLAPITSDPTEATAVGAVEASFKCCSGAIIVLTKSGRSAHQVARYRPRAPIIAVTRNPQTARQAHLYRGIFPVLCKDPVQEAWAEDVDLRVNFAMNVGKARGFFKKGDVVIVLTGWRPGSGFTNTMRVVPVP

[6] = target: Pyruvate kinase PKLR (Homo sapiens) (UniProt P30613); experiment: Inhibition of human pyruvate kinase R at 10 uM by LDH assay; outline: as §3
[7] = target: Pyruvate kinase PKM (Homo sapiens) (UniProt P14618); experiment: Inhibition of human pyruvate kinase M1 at 10 uM by LDH assay; outline: as §3
[8] = target: T2, Pyruvate kinase (Staphylococcus aureus (strain MRSA252)); experiment: Inhibition of methicillin-resistant Staphylococcus aureus 252 pyruvate kinase at 10 uM by LDH assay; settings: Staphylococcus aureus subsp. aureus MRSA252; outline: as §2
THP-1 [9] = experiment: Cytotoxicity against human THP1 cells assessed as cell death at 6.25 uM after 24 hrs by MTS assay; type: cell-based; settings: thp-1, 24 h
Outline: (§4)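 THP-1 cells were exposed to test agent at 25 µM and 6.25 µM. Read-out was percentage of dead cells.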

THP-1 [10] = experiment: Cytotoxicity against human THP1 cells assessed as cell death at 25 uM after 24 hrs by MTS assay; type: cell-based; settings: thp-1, 24 h; outline: as §4
Staphylococcus aureus [11] = experiment: Antimicrobial activity against Staphylococcus aureus RN4220 after 24 hrs broth microdilution method; type: functional; outline: as §1
[12] = target: T2, Pyruvate kinase (Staphylococcus aureus (strain MRSA252)); experiment: Inhibition of methicillin-resistant Staphylococcus aureus 252 pyruvate kinase at 0.5 uM by LDH assay; settings: Staphylococcus aureus subsp. aureus MRSA252; outline: as §2

`CC(=NNC(=O)c1cc(Br)ccc1O)c1cc2c(F)c(F)c(F)cc2n1C` (mixture of isomers) was tested, and the “MIC>98” value (Staphylococcus aureus [1]) was 2 µg/mL and the IC50 (Pyruvate kinase) was 55 nM.

With `C/C(=N\NC(=O)c1cc(Br)ccc1O)c1cc2c(F)c(F)c(F)cc2[nH]1` the “MIC>98” value (Staphylococcus aureus [1]) was greater than 85 µg/mL and the IC50 (Pyruvate kinase) was 15 nM.

With `C/C(=N\NC(=O)c1cc(Br)ccc1O)c1cc2cc(O)ccc2[nH]1` the “MIC>98” value (Staphylococcus aureus [2]) was greater than 64 µg/mL and the IC50 (Pyruvate kinase) was 214 nM.

In the case of `COc1ccc(Br)cc1C(=O)N(C)/N=C(\C)c1cc2ccccc2[nH]1`, the inhibition [3] is reported as 33% and the “MIC>98” value (Staphylococcus aureus [2]) is reported as greater than 80 µg/mL.

With `CCOc1ccc(Br)cc1C(=O)N/N=C(\C)c1cc2ccccc2[nH]1` the “MIC>98” value (Staphylococcus aureus [1]) was greater than 64 µg/mL and the IC50 (Pyruvate kinase) was 63 nM.

`CCOCOc1ccccc1C(=O)N/N=C(\C)c1cc2cc(Br)ccc2[nH]1` was tested, and the “MIC>98” value (Staphylococcus aureus [1]) was greater than 64 µg/mL and the IC50 (Pyruvate kinase) was 251 nM.

With `CC/C(=N\NC(=O)c1cc2ccccc2cc1O)c1cc2c(F)c(F)c(F)cc2n1C` the “MIC>98” value (Staphylococcus aureus [1]) was 32 µg/mL (≈ 75.2 µM) and the IC50 (Pyruvate kinase) was 52 nM.

In the case of `CC(=NNC(=O)c1cc2ccccc2cc1O)c1cc2cc(Br)ccc2n1C` (mixture of isomers), the “MIC>98” value (Staphylococcus aureus [1]) is reported as greater than 64 µg/mL and the IC50 (Pyruvate kinase) is reported as 115 nM.

`O=C(NN=C(c1ccccc1)c1cc2ccccc2[nH]1)c1cc(Br)ccc1O` showed an inhibition [4] of 5.6%, an inhibition [5] of 4.8% and an inhibition [6] of 13.4%. The inhibition [7] was 11.2%, the inhibition [8] was 97.6% and the Activity (THP-1 [9]) was 43%. For the same molecule, the Activity (THP-1 [10]) was 83%, the “MIC>98” value (Staphylococcus aureus [11]) was 1.4 µg/mL (≈ 3.22 µM) and the IC50 (Pyruvate kinase) was 445 nM.

With `Cn1c(C(=NNC(=O)c2cc(Br)ccc2O)c2ccccc2)cc2ccccc21` (mixture of isomers) the Activity (THP-1 [9]) was 19%, the Activity (THP-1 [10]) was 78% and the “MIC>98” value (Staphylococcus aureus [11]) was 1.4 µg/mL. It also gave an IC50 (Pyruvate kinase) of 6040 nM.

`Cn1c(/C(=N\NC(=O)c2cc(Br)ccc2O)C(C)(C)C)cc2ccccc21` was tested, and the inhibition [8] was 0%, the Activity (THP-1 [9]) was 25% and the Activity (THP-1 [10]) was 73%. The “MIC>98” value (Staphylococcus aureus [11]) was 10.7 µg/mL (≈ 25 µM).

With `COc1c(Br)cc(Br)cc1C(=O)N/N=C(\C)c1cc2ccccc2[nH]1` the inhibition [3] was 57% and the “MIC>98” value (Staphylococcus aureus [2]) was greater than 93 µg/mL.

Molecule `CC/C(=N\NC(=O)c1cc2ccccc2cc1O)c1cc2cc(Br)ccc2[nH]1` has an inhibition [4] of -0.2%, an inhibition [5] of 3% and an inhibition [6] of -3.4%. The inhibition [7] was 5.6%, the inhibition [8] was 99.6% and the “MIC>98” value (Staphylococcus aureus [1]) was 16 µg/mL (≈ 36.7 µM). For the same molecule, the IC50 (Pyruvate kinase) was 18 nM.

With `CC(=NNC(=O)c1ccc(Br)cc1O)c1cc2ccccc2n1C` (mixture of isomers) the inhibition [12] was 61% and the “MIC>98” value (Staphylococcus aureus [11]) was 4.8 µg/mL.

For `C/C(=N\NC(=O)c1cc(Br)ccc1O)c1cc2ccc(Br)cc2[nH]1`, the “MIC>98” value (Staphylococcus aureus [2]) was greater than 64 µg/mL and the IC50 (Pyruvate kinase) was 24 nM.

With `COc1ccc(Br)cc1C(=O)N/N=C/c1cc2ccccc2[nH]1` the “MIC>98” value (Staphylococcus aureus [1]) was greater than 64 µg/mL and the IC50 (Pyruvate kinase) was 451 nM.

In the case of `C/C(=N\NC(=O)c1cc2ccccc2cc1O)c1cc2ccccc2[nH]1`, the “MIC>98” value (Staphylococcus aureus [1]) is reported as greater than 64 µg/mL and the IC50 (Pyruvate kinase) is reported as 42 nM.

`CC(=NNC(=O)c1cc(Br)ccc1O)c1cc2ccccc2n1C` (mixture of isomers) was tested, and the inhibition [5] was 0.4%, the inhibition [6] was 2.6% and the inhibition [7] was -3.7%. The inhibition [8] was 96.3%, the “MIC>98” value (Staphylococcus aureus [1]) was 7.7 µg/mL and the IC50 (Pyruvate kinase) was 381 nM.

In the case of `CC/C(=N\NC(=O)c1cc(Br)ccc1O)c1cc2cc(Br)ccc2[nH]1`, the “MIC>98” value (Staphylococcus aureus [1]) is reported as 4 µg/mL (≈ 8.6 µM) and the IC50 (Pyruvate kinase) is reported as 49 nM.

With `CC(=NNC(=O)c1cc(Br)ccc1O)c1cc2cc(O)ccc2n1C` (mixture of isomers) the inhibition [3] was 54% and the “MIC>98” value (Staphylococcus aureus [2]) was greater than 64 µg/mL.

With `CC(C)(C)/C(=N/NC(=O)c1cc(Br)ccc1O)c1cc2ccccc2[nH]1` the inhibition [8] was 0%, the Activity (THP-1 [9]) was 42% and the Activity (THP-1 [10]) was 50%. The “MIC>98” value (Staphylococcus aureus [11]) was 83 µg/mL (≈ 200 µM).

With `C/C(=N\NC(=O)c1cc(Br)ccc1O)c1cc2cccc(F)c2[nH]1` the inhibition [12] was 39% and the “MIC>98” value (Staphylococcus aureus [11]) was greater than 156 µg/mL.

With `CC(=NNC(=O)c1cc(Br)ccc1O)c1nc2ccccc2o1` (mixture of isomers) the inhibition [12] was 26% and the “MIC>98” value (Staphylococcus aureus [1]) was greater than 150 µg/mL.

In the case of `CCC(=NNC(=O)c1cc2ccccc2cc1O)c1cc2cc(Br)ccc2n1C` (mixture of isomers), the inhibition [4] is reported as -5.6%, the inhibition [5] is reported as -0.8% and the inhibition [6] is reported as -0.6%. The inhibition [7] was 0%, the inhibition [8] was 97.7% and the “MIC>98” value (Staphylococcus aureus [1]) was 1 µg/mL. The IC50 (Pyruvate kinase) was 79 nM.

With `CC/C(=N\NC(=O)c1cc2ccccc2cc1O)c1cc2c(F)c(F)c(F)cc2[nH]1` the “MIC>98” value (Staphylococcus aureus [1]) was greater than 64 µg/mL and the IC50 (Pyruvate kinase) was 31 nM.

`C/C(=N\NC(=O)c1cc(Cl)ccc1O)c1cc2ccccc2[nH]1` was tested, and the inhibition [3] was 36% and the “MIC>98” value (Staphylococcus aureus [11]) was greater than 64 µg/mL.

In the case of `C/C(=N\NC(=O)c1cc(Br)ccc1O)c1cc2cc(-c3ccccc3)ccc2[nH]1`, the inhibition [3] is reported as 0% and the “MIC>98” value (Staphylococcus aureus [11]) is reported as greater than 90 µg/mL.

In the case of `C/C(=N\NC(=O)c1cc2ccccc2cc1O)c1cc2cc(Br)ccc2[nH]1`, the “MIC>98” value (Staphylococcus aureus [1]) is reported as greater than 64 µg/mL and the IC50 (Pyruvate kinase) is reported as 26 nM.
